Measurements as given in ChEMBL document CHEMBL3414452, “Synthesis and in vitro antiplasmodial evaluation of 7-chloroquinoline-chalcone and 7-chloroquinoline-ferrocenylchalcone conjugates” (Eur J Med Chem, 2015).

Columns and labels:
[1] = system: Plasmodium falciparum; assay: Antimalarial activity against CQ-resistant Plasmodium falciparum W2 assessed as parasite growth inhibition after 48 hrs by YOYO-1 dye based flow cytometry; assay type: functional, organism-based; settings: W2, 48 h
Summary of the method: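 W2 strain cultured in RPMI-1640 with 10% human serum, sorbitol-synchronized (5%). Ring-stage microcultures exposed to a range of compound concentrations (DMSO ≤0.1% final; 0.1% DMSO controls) for 48 h. Fixed 48 h in 1% formaldehyde/PBS pH 7.4 at room temperature, stained with 1 nM YOYO-1 in 0.1% Triton X-100/PBS, and parasitemia read by flow cytometry. IC50 from nonlinear fit of duplicate experiments.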

[2] = Selectivity index, ratio of IC50 for human HeLa cells to IC50 for CQ-resistant Plasmodium falciparum W2; assay type: toxicity, cell-based; settings: read-out: Ratio IC50
Summary of the method: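 Ratio of HeLa IC50 to W2 IC50. HeLa cells grown in DMEM with penicillin/streptomycin to 70% confluency, dosed from DMSO stocks, and incubated 24 h at 37 °C in CO2. Cells were then washed, trypsinized, stained with trypan blue for about 10 min at room temperature, and viable/dead cells counted by hemacytometer. IC50 fitted from counts.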

[3] = system: HeLa; assay: Cytotoxicity against human HeLa cells after 24 hrs by trypan blue dye exclusion assay; assay type: cell-based
Summary of the method: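 HeLa cells grown in DMEM with penicillin/streptomycin. Compound from DMSO stock was added once cultures reached 70% confluency, then incubated 24 h at 37 °C under CO₂. Cells were PBS-washed, detached with 0.25% trypsin for 5 min, and resuspended in PBS. Trypan blue was added for about 10 min at room temperature. Viable and dead cells were counted by hemacytometer, and IC₅₀ derived.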

SMILES | IC50 [1] | selectivity ratio [2] | IC50 [3]
O=C(COc1ccc(C(=O)/C=C/c2ccccc2)cc1)NCCCCNc1ccnc2cc(Cl)ccc12 | 398 nM |  | 
COc1ccc(/C=C/C(=O)c2ccc(OCC(=O)NCCCCNc3ccnc4cc(Cl)ccc34)cc2)cc1 | 170 nM |  | 
COc1ccc(/C=C/C(=O)c2ccc(OCC(=O)NCCNc3ccnc4cc(Cl)ccc34)cc2)cc1 | 2740 nM |  | 
O=Cc1ccc(OCC(=O)NCCCCNc2ccnc3cc(Cl)ccc23)cc1 | 444 nM |  | 
O=C(O)COc1ccc(C(=O)/C=C/c2ccccc2)cc1 | > 10000 nM |  | 
O=C(COc1ccc(/C=C/C(=O)c2ccccc2)cc1)NCCCCNc1ccnc2cc(Cl)ccc12 | 139 nM |  | 
CC(=O)c1ccc(OCC(=O)NCCCCNc2ccnc3cc(Cl)ccc23)cc1 | 148 nM |  | 
COc1ccc(C(=O)/C=C/c2ccc(OCC(=O)O)cc2)cc1 | > 10000 nM |  | 
CC(=O)c1ccc(OCC(=O)NCCCNc2ccnc3cc(Cl)ccc23)cc1 | 173 nM |  | 
O=C(COc1ccc(C(=O)/C=C/c2ccccc2)cc1)NCCCNc1ccnc2cc(Cl)ccc12 | 46.3 nM |  | 
O=Cc1ccc(OCC(=O)NCCCNc2ccnc3cc(Cl)ccc23)cc1 | 73.4 nM |  | 
COc1ccc(C(=O)/C=C/c2ccc(OCC(=O)NCCCCNc3ccnc4cc(Cl)ccc34)cc2)cc1 | 63 nM |  | 
O=C(COc1ccc(/C=C/C(=O)c2ccccc2)cc1)NCCNc1ccnc2cc(Cl)ccc12 | 905 nM |  | 
O=C(COc1ccc(C(=O)/C=C/c2ccccc2)cc1)NCCCCCCNc1ccnc2cc(Cl)ccc12 | 4070 nM |  | 
COc1ccc(/C=C/C(=O)c2ccc(OCC(=O)O)cc2)cc1 | > 10000 nM |  | 
O=C(O)COc1ccc(/C=C/C(=O)c2ccccc2)cc1 | > 10000 nM |  | 
COc1ccc(C(=O)/C=C/c2ccc(OCC(=O)NCCCNc3ccnc4cc(Cl)ccc34)cc2)cc1 | 221 nM |  | 
O=Cc1ccc(OCC(=O)NCCNc2ccnc3cc(Cl)ccc23)cc1 | 419 nM |  | 
C[C@@H]1CC[C@H]2[C@@H](C)C(=O)O[C@@H]3O[C@@]4(C)CC[C@@H]1[C@]32OO4 [ARTEMISININ] | 6.5 nM |  | 
COc1ccc(C(=O)/C=C/c2ccc(OCC(=O)NCCNc3ccnc4cc(Cl)ccc34)cc2)cc1 | 379 nM |  | 
CC(=O)c1ccc(OCC(=O)NCCNc2ccnc3cc(Cl)ccc23)cc1 | 558 nM |  | 
O=C(COc1ccc(C(=O)/C=C/c2ccccc2)cc1)NCCNc1ccnc2cc(Cl)ccc12 | 840 nM |  | 
COc1ccc(/C=C/C(=O)c2ccc(OCC(=O)NCCCNc3ccnc4cc(Cl)ccc34)cc2)cc1 | 50.5 nM |  | 
COc1ccc(C(=O)/C=C/c2ccc(OCC(=O)NCCCCCCNc3ccnc4cc(Cl)ccc34)cc2)cc1 | 35.4 nM | 1130 | 40000 nM
O=Cc1ccc(OCC(=O)NCCCCCCNc2ccnc3cc(Cl)ccc23)cc1 | 875 nM |  | 
CC(=O)c1ccc(OCC(=O)NCCCCCCNc2ccnc3cc(Cl)ccc23)cc1 | 71.1 nM |  | 
COc1ccc(/C=C/C(=O)c2ccc(OCC(=O)NCCCCCCNc3ccnc4cc(Cl)ccc34)cc2)cc1 | 17.8 nM | 1400 | 25000 nM
O=C(COc1ccc(/C=C/C(=O)c2ccccc2)cc1)NCCCNc1ccnc2cc(Cl)ccc12 | 109 nM |  | 
